Series [1] concerns Human immunodeficiency virus 1. Kind of series: Antiviral activity against HIV1 HXB2 infected in human MT4 cells assessed as protection against virus-induced cell death at 2.5 to 5 uM after 6 to 7 days by luciferase assay. In kind it is functional, organism-based. An outline of the steps:
(§1)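 MT-4 luciferase reporter cells (1×10^3 cells) were infected with HIV-1 HXB2 in the presence of peptides at various concentrations. At 6–7 days post-infection, cells were lysed and luciferase activity was read by chemiluminescence.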

Series [2] relates to Human immunodeficiency virus 1. Kind of series: Antiviral activity against HIV1 HXB2 infected in human MT4 cells assessed as protection against virus-induced cell death after 6 to 7 days by luciferase assay. In kind it is functional, organism-based. The method in brief:
as §1

Series [3] has as its system MT4. Kind of series: Cytotoxicity against human MT4 cells at 10 uM after 6 to 7 days. In kind it is cell-based. To be noted: mt4, 10 µM.
Series [4] has as its system Human immunodeficiency virus 1. Kind of series: Antiviral activity against HIV1 HXB2 infected in human MT4 cells assessed as protection against virus-induced cell death at 5 uM after 6 to 7 days by luciferase assay. The class given is functional, organism-based. An outline of the steps:
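MT-4 luciferase reporter cells (1×10^3 per well) infected with HIV-1 HXB2 while exposed to a range of peptide concentrations. After 6–7 days post-infection, cells were lysed, luciferase activity was measured with a Steady-Glo kit, and chemiluminescence was read on a luminometer.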

Series [5] relates to Human immunodeficiency virus 1. Kind of series: Antiviral activity against HIV1 HXB2 infected in human MT4 cells assessed as protection against virus-induced cell death at 10 uM after 6 to 7 days by luciferase assay. The class given is functional, organism-based. The method in brief:
as §1

Series [6] addresses T1, Human immunodeficiency virus type 1 integrase (Human immunodeficiency virus 1, UniProt Q7ZJM1). Kind of series: Inhibition of HIV1 integrase 3'-processing activity expressed in Escherichia coli after 60 mins. An outline of the steps:
(§2)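 Recombinant IN was expressed in and purified from E. coli, with 10% glycerol in all buffers. Reactions contained 400 nM IN, 20 nM 5'-end [³²P]-labeled oligonucleotide substrate and inhibitor at varied concentrations, with 10% DMSO alone as control. Reactions were stopped with EDTA/formamide loading dye. IC50 came from a logistic nonlinear fit.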

Series [7] concerns MT4. Kind of series: Cytotoxicity against human MT4 cells at >5 uM after 6 to 7 days. The class given is cell-based.
Series [8] deals with T1, Human immunodeficiency virus type 1 integrase. Kind of series: Inhibition of HIV1 integrase strand transfer activity expressed in Escherichia coli after 60 mins. The method in brief: as §2
Series [9] concerns Human immunodeficiency virus 1. Kind of series: Antiviral activity against HIV1 HXB2 infected in human MT4 cells assessed as protection against virus-induced cell death at 1.25 uM after 6 to 7 days by luciferase assay. In kind it is functional, organism-based. An outline of the steps:
as §1

Active and inactive are the calls of the source. No cut-off for these calls is given here.

T1 sequence (Q7ZJM1 whole entry): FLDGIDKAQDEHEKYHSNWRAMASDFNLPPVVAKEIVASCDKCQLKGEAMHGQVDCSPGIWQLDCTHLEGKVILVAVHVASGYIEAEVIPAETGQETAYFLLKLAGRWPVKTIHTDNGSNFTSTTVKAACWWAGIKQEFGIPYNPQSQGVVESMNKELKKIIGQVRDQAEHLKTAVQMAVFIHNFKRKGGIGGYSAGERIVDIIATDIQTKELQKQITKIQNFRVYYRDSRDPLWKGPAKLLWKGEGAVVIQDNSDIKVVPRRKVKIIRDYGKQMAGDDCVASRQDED

As to `CC[C@H](C)[C@H](NC(=O)[C@H](C)NC(=O)[C@H](CCC(=O)O)NC(C)=O)C(=O)N[C@H](C(=O)N[C@@H](CCCNC(=N)N)C(=O)N[C@H](C(=O)N[C@@H](CC(C)C)C(=O)N[C@@H](CCC(N)=O)C(=O)N[C@@H](CCC(N)=O)C(=O)N[C@@H](CC(C)C)C(=O)N[C@@H](CC(C)C)C(=O)N[C@@H](Cc1ccccc1)C(=O)N[C@H](C(=O)N[C@@H](CCC(=O)O)C(=O)N[C@@H](Cc1ccccc1)C(=O)N[C@@H](CCCNC(=N)N)C(=O)N[C@H](C(=O)N[C@@H](CCCCN)C(=O)N[C@@H](CCCNC(=N)N)C(=O)N[C@@H](CCCNC(=N)N)C(=O)N[C@@H](CCCNC(=N)N)C(=O)N[C@@H](CCCNC(=N)N)C(=O)N[C@@H](CCCNC(=N)N)C(=O)N[C@@H](CCCNC(=N)N)C(=O)N[C@@H](CCCNC(=N)N)C(=O)N[C@@H](CCCNC(=N)N)C(N)=O)[C@@H](C)CC)[C@@H](C)CC)[C@@H](C)CC)[C@@H](C)CC`, in series [1], the outcome was Active. For Ac-LQQLLAIHFRIGRRRRRRRR-NH2, the Activity entry in series [2] is “Dose-dependent effect”; with MT4 [3] it was “Toxic”. In series [4], the result was inactive. In the case of Ac-LQQLAFIHFRIGRRRRRRRR-NH2, the Activity result is “Dose-dependent effect” in series [2] and “Toxic” with MT4 [3].

For Ac-EEIIRKLQQLLFIEFRIKRRRRRRRR-NH2, the outcome in series [5] was inactive.

With Ac-EAIIRILQELLFKHFRIGRRRRRRRR-NH2, the result in [5] was inactive. In turn, Ac-LQQLLFIHFRIARRRRRRRR-NH2 yielded an IC50 in [6] of 90 nM. The Activity result in series [2] is “Dose-dependent effect”. Ac-AQQLLFIHFRIGRRRRRRRR-NH2: the Activity entry in [2] is “Dose-dependent effect”.

For Ac-LQQALFIHFRIGRRRRRRRR-NH2, the Activity result is “Dose-dependent effect” in series [2] and “Toxic” in the series on MT4 [3]. With Ac-LQQLLFIHFAIGRRRRRRRR-NH2, the values for the Activity entry (in [2]; in the series on MT4 [3]) were “Dose-dependent effect” and “Toxic”, respectively. As for `CC[C@H](C)[C@H](NC(=O)[C@H](CCCNC(=N)N)NC(=O)[C@H](Cc1ccccc1)NC(=O)[C@H](Cc1cnc[nH]1)NC(=O)[C@@H](NC(=O)[C@H](Cc1ccccc1)NC(=O)[C@H](CC(C)C)NC(=O)[C@H](CC(C)C)NC(=O)[C@H](CCC(N)=O)NC(=O)[C@H](CCC(N)=O)NC(=O)[C@H](CC(C)C)NC(=O)[C@H](CCCCN)NC(=O)[C@H](CCCNC(=N)N)NC(=O)[C@@H](NC(=O)[C@@H](NC(=O)[C@H](CCC(=O)O)NC(=O)[C@H](CCC(=O)O)NC(C)=O)[C@@H](C)CC)[C@@H](C)CC)[C@@H](C)CC)C(=O)NCC(=O)N[C@@H](CCCNC(=N)N)C(=O)N[C@@H](CCCNC(=N)N)C(=O)N[C@@H](CCCNC(=N)N)C(=O)N[C@@H](CCCNC(=N)N)C(=O)N[C@@H](CCCNC(=N)N)C(=O)N[C@@H](CCCNC(=N)N)C(=O)N[C@@H](CCCNC(=N)N)C(=O)N[C@@H](CCCNC(=N)N)C(N)=O`, the outcome in [5] was inactive. As to Ac-LQQLLFIHARIGRRRRRRRR-NH2, the Activity entry in series [2] was “Dose-dependent effect”; with MT4 [3], “Toxic”. With Ac-LQALLFIHFRIGRRRRRRRR-NH2, the Activity result in series [2] was “Dose-dependent effect”; with MT4 [3], “Toxic”. In the case of Ac-LQQLLFIHFRAGRRRRRRRR-NH2, in series [2], the Activity result is “Dose-dependent effect”. For the compound Ac-LAQLLFIHFRIGRRRRRRRR-NH2, the Activity result in series [2] was “Dose-dependent effect”; in the series with MT4 [3], “Toxic”. For the compound Ac-LQQLLFIAFRIGRRRRRRRR-NH2, the figures for the Activity entry (in series [2]; with MT4 [7]) were “Dose-dependent effect” and “Toxic”, respectively.

Take `CC[C@H](C)[C@H](NC(=O)[C@H](C)NC(=O)[C@H](CCC(=O)O)NC(C)=O)C(=O)N[C@H](C(=O)N[C@@H](CCCNC(=N)N)C(=O)N[C@H](C(=O)N[C@@H](CC(C)C)C(=O)N[C@@H](CCC(N)=O)C(=O)N[C@@H](CCC(N)=O)C(=O)N[C@@H](CC(C)C)C(=O)N[C@@H](CC(C)C)C(=O)N[C@@H](Cc1ccccc1)C(=O)N[C@H](C(=O)N[C@@H](Cc1cnc[nH]1)C(=O)N[C@@H](Cc1ccccc1)C(=O)N[C@@H](CCCNC(=N)N)C(=O)N[C@H](C(=O)NCC(=O)N[C@@H](CCCNC(=N)N)C(=O)N[C@@H](CCCNC(=N)N)C(=O)N[C@@H](CCCNC(=N)N)C(=O)N[C@@H](CCCNC(=N)N)C(=O)N[C@@H](CCCNC(=N)N)C(=O)N[C@@H](CCCNC(=N)N)C(=O)N[C@@H](CCCNC(=N)N)C(=O)N[C@@H](CCCNC(=N)N)C(N)=O)[C@@H](C)CC)[C@@H](C)CC)[C@@H](C)CC)[C@@H](C)CC`: the IC50 in [6] was found to be 90 nM; in series [8] it was 40 nM. Moreover, the outcome in [9] was Active. In addition, the result in series [5] was inactive. For the compound Ac-LQQLLFAHFRIGRRRRRRRR-NH2, the Activity result was “Dose-dependent effect” in series [2] and “Toxic” with MT4 [7]. Also, the outcome in [4] was inactive.

On to Ac-EAEIRIKQQLLFIHFRIGRRRRRRRR-NH2, for which the result in [5] was Active.

Consider Ac-EAIERILKQLLFIHFRIGRRRRRRRR-NH2, for which the result in series [1] was Active. Regarding `CC[C@H](C)[C@H](NC(=O)[C@H](CCCNC(=N)N)NC(=O)[C@H](Cc1ccccc1)NC(=O)[C@H](Cc1cnc[nH]1)NC(=O)[C@@H](NC(=O)[C@H](Cc1ccccc1)NC(=O)[C@H](CC(C)C)NC(=O)[C@H](CC(C)C)NC(=O)[C@H](CCC(N)=O)NC(=O)[C@H](CCC(N)=O)NC(=O)[C@H](CC(C)C)NC(C)=O)[C@@H](C)CC)C(=O)NCC(=O)N[C@@H](CCCNC(=N)N)C(=O)N[C@@H](CCCNC(=N)N)C(=O)N[C@@H](CCCNC(=N)N)C(=O)N[C@@H](CCCNC(=N)N)C(=O)N[C@@H](CCCNC(=N)N)C(=O)N[C@@H](CCCNC(=N)N)C(=O)N[C@@H](CCCNC(=N)N)C(=O)N[C@@H](CCCNC(=N)N)C(N)=O`, the IC50 came out at 130 nM in series [6] and 60 nM in series [8]. In addition, in the series with MT4 [3], the Activity result is “Toxic”. In the case of Ac-EAIIRILQQLEFIHKRIGRRRRRRRR-NH2, the result in series [1] was Active.
